Values after ≈ are worked out from the molar mass of the structure shown. Active and inactive are the calls of the source. No cut-off for these calls is given here.

By MIC50 is commonly meant the lowest concentration that inhibits either 50% of growth or 50% of the strains tested, depending on the study. A higher MIC50 goes with weaker potency. In general, EC50 refers to the concentration at which the effect is half-maximal.

The subject of data set [1] is Candida albicans. The data set can be described thus: Antifungal activity against Candida albicans ATCC 64124 incubated for 48 hrs by modified CLSI M27-A3 protocol based method. Format: functional. The note with it: ATCC 64124, 48 h.
Data set [2] concerns Candida albicans. Kind of data set: Antifungal activity against ITC and FLC-susceptible Candida albicans ATCC MYA-2876 incubated for 48 hrs by modified CLSI M27-A3 protocol based method. The settings on record: ATCC MYA-2876, 48 h. Format: functional. The method in brief: (§1)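 Because these Candida strains show trailing growth, MIC-2 was read, meaning 50% growth inhibition. Caspofungin and voriconazole were tested here; other controls came from earlier work.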

The test system of data set [3] is Candida albicans. Kind of data set: Antifungal activity against ITC and FLC-resistant Candida albicans ATCC MYA-1003 incubated for 48 hrs by modified CLSI M27-A3 protocol based method. Format: functional. The note with it: ATCC MYA-1003, 48 h. The gist of the method: as §1
Data set [4] can be described thus: Toxicity in human A549 cells assessed as reduction in cell viability incubated for 24 hrs by resazurin dye based assay. The gist of the method:
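Toxicity tested in the nucleated lines A549 and BEAS-2B to give EC50 values. Selectivity index is EC50 against the mammalian line divided by the MIC against a given fungal strain.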
For orientation: Alamar Blue is a resazurin reagent that responds to reducing activity.

The next data set has as its system A549. The data set can be described thus: Toxicity in human A549 cells assessed as reduction in cell viability up to 7.8 ug/ml incubated for 24 hrs by resazurin dye based assay. The settings on record: a549, 24 h.
For data set [5], the system named is Candida albicans. Kind of data set: Induction of membrane permeabilization in Candida albicans ATCC 10231 at 1 to 4 times MIC incubated for 1 hr by propidium iodide staining based fluorescence microscopy. Type of data set: functional, organism-based. The gist of the method: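 C. albicans ATCC 10231 treated at 1× and 4× MIC and stained with propidium iodide, a membrane-impermeant dye, to detect membrane damage. Untreated cells, FLC (7.8 µg/mL) and KANB (C14) (7.8 µg/mL) serve as comparators.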

A short description of data set [6]: Hemolytic activity in mouse erythrocytes assessed as hemolysis level at 15.6 ug/ml incubated for 1 hr at 37 degC. Format: ADME, cell-based, Erythrocyte. The note with it: read-out: Activity. The method in brief: (§2)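 Mouse erythrocytes incubated 1 h at 37 °C with test agents over 1.95 to 125 µg/mL. Percent lysis is read for each concentration.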
A short description of data set [7]: Hemolytic activity in mouse erythrocytes assessed as hemolysis level at 125 ug/ml incubated for 1 hr at 37 degC. Type of data set: ADME, cell-based, Erythrocyte. The note with it: read-out: Activity. The gist of the method:
as §2

Data set [8] in a line: Selectivity index, ratio of EC50 for toxicity in human A549 cells to MIC50 for antifungal activity against ITC and FLC-susceptible Candida albicans ATCC MYA-2876. Type of data set: cell-based. The note with it: read-out: Selectivity Index. The gist of the method: (§3)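 Selectivity index is the EC50 against the mammalian line (A549 or BEAS-2B) divided by the MIC against the given fungal strain.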

The nature of data set [9]: Selectivity index, ratio of EC50 for toxicity in human BEAS2B cells to MIC50 for antifungal activity against ITC and FLC-resistant Candida albicans ATCC MYA-90819. Type of data set: cell-based. The settings on record: BEAS-2B cells, read-out: Selectivity Index. The method in brief:
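Ratio of the compound's EC50 against BEAS-2B cells to its MIC against the named C. albicans strain. […] For C. albicans strains other than ATCC 10231, trailing growth meant MIC-2 was taken, meaning 50% growth inhibition.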

Data set [10] is described as follows: Selectivity index, ratio of EC50 for toxicity in human A549 cells to MIC50 for antifungal activity against ITC and FLC-susceptible Candida albicans ATCC MYA-2310. Type of data set: cell-based. The settings on record: read-out: Selectivity Index. The method in brief:
as §3

Data set [11] in a line: Selectivity index, ratio of EC50 for toxicity in human BEAS2B cells to MIC50 for antifungal activity against ITC and FLC-resistant Candida albicans ATCC 1237. Format: cell-based. The settings on record: BEAS-2B cells, read-out: Selectivity Index. The gist of the method: as §3
A short description of data set [12]: Selectivity index, ratio of EC50 for toxicity in human A549 cells to MIC50 for antifungal activity against ITC and FLC-resistant Candida albicans ATCC MYA-1003. Format: cell-based. The settings on record: read-out: Selectivity Index. The gist of the method:
as §3

A short description of data set [13]: Selectivity index, ratio of EC50 for toxicity in human BEAS2B cells to MIC50 for antifungal activity against ITC and FLC-resistant Candida albicans ATCC MYA-1003. Format: cell-based. The settings on record: BEAS-2B cells, read-out: Selectivity Index. The method in brief:
as §3

Data set [14] in a line: Selectivity index, ratio of EC50 for toxicity in human A549 cells to MIC50 for antifungal activity against Candida glabrata ATCC 2001. The settings on record: read-out: Selectivity Index. Format: cell-based. The method in brief: as §3
Data set [15] in a line: Selectivity index, ratio of […] for toxicity in human BEAS2B cells to MIC50 for antifungal activity against Aspergillus flavus ATCC MYA-3631. Format: cell-based. The settings on record: BEAS-2B cells, read-out: Selectivity Index.
Data set [16] in a line: Selectivity index, ratio of […] for toxicity in human BEAS2B cells to MIC50 for antifungal activity against Aspergillus terreus ATCC MYA-3633. Type of data set: cell-based. The settings on record: BEAS-2B cells, read-out: Selectivity Index.
The next data set is described as follows: in vitro. The note with it: mouse, mouse erythrocytes.
The nature of data set [17]: Selectivity index, ratio of EC50 for toxicity in human BEAS2B cells to MIC50 for antifungal activity against Candida krusei ATCC 6258. The note with it: BEAS-2B cells.

As to `CCCCCCCCC(O)(Cn1cncn1)c1ccc(F)cc1F` (centres undefined), the MIC50 with Candida albicans [1] worked out at 11.6 µM (≈ 3.91 µg/mL); in the data set on Candida albicans [2], 5.8 µM (≈ 1.96 µg/mL); in the data set with Candida albicans [3], 5.8 µM (≈ 1.96 µg/mL). Moreover, the EC50 at 24 h in [4] came out at 12 µg/mL (≈ 35.6 µM). Besides, the Activity entry with A549 was “Non-Toxic”. Also, the result in the data set with Candida albicans [5] was inactive. In [6], the hemolysis at 1 h, 15.6 ug/ml came to 66.7%. The hemolysis at 1 h, 125 ug/ml in data set [7] turned out to be 97.1%. Moreover, the selectivity ratio in data set [8] is 6; in data set [9], 7; in data set [10], 6; in [11] it was 7; in data set [12] it was 6; in data set [13] it was 7. Further, the selectivity ratio in data set [14] is 6; in data set [15] it was 0.4; in [16] it was 2; in data set [17], 54. Also, the hemolysis at 1 h, 62.5 ug/ml in the data set “in vitro” was determined as 69%.

(Values after ChEMBL document CHEMBL4265871, “Novel alkylated azoles as potent antifungals” (Eur J Med Chem, 2017).)
